In ChEMBL document CHEMBL1795275, “Substituted benzoxazinones as potent positive allosteric AMPA receptor modulators: part II” (Bioorg Med Chem Lett, 2011):
The source made the active and inactive calls. The calls are words filed in the database; no cut-off is given here.

Assays:
Rattus norvegicus [1] = species: Rattus norvegicus; assay: Positive allosteric modulation of AMPA receptor in rat embryonic hippocampal neurons assessed as concentration required to double glutamate-induced steady-state current by patch clamp electrophysiology assay; conditions: Hippocampus
Rattus norvegicus [2] = species: Rattus norvegicus; assay: Positive allosteric modulation of AMPA receptor in rat hippocampal slices assessed as increase of fEPSP-induced current amplitude at 3 uM; type: tissue-based; conditions: Hippocampus
In short: (§1)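 Field recordings in in vitro hippocampal slices. Result is the percent rise in fEPSP amplitude, measured at the stated compound concentration.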

[3] = Displacement of [3H]-AMPAKINE from AMPA receptor in rat forebrain cell membranes; set-up: species or system Membrane
Rattus norvegicus [4] = species: Rattus norvegicus; assay: Positive allosteric modulation of AMPA receptor in rat hippocampal slices assessed as increase of fEPSP-induced current amplitude at 30 uM; type: tissue-based; conditions: Hippocampus; in short: as §1
Rattus norvegicus [5] = species: Rattus norvegicus; assay: Positive allosteric modulation of AMPA receptor in rat hippocampal slices assessed as increase of fEPSP-induced current amplitude at 10 uM; type: tissue-based; conditions: Hippocampus; in short: as §1
Rattus norvegicus [6] = species: Rattus norvegicus; assay: Positive allosteric modulation of AMPA receptor in rat hippocampal slices assessed as increase of fEPSP-induced current amplitude at 0.3 uM; type: tissue-based; conditions: Hippocampus; in short: as §1
Rattus norvegicus [7] = species: Rattus norvegicus; assay: Ratio of compound to CX614 for AMPA receptor in rat embryonic hippocampal neurons assessed as concentration required to double glutamate-induced steady-state current; conditions: Hippocampus
Rattus norvegicus [8] = species: Rattus norvegicus; assay: Positive allosteric modulation of AMPA receptor in rat hippocampal slices assessed as increase of fEPSP-induced current amplitude at 1 uM; type: tissue-based; conditions: Hippocampus; in short: as §1

| CD (Rattus norvegicus [1]) | Activity (Rattus norvegicus [2]) [%] | SMILES | Ki [3] [µM] | also measured |
| --- | --- | --- | --- | --- |
| 0.4 µM | 4 | O=C1c2cc3c(cc2OCN1CCc1ccon1)C(=O)N1CCCC1O3 (configuration not stated) | 41 |  |
| 0.01 µM | 14 | O=C1c2cc3c(cc2OCN1CCn1cnc([N+](=O)[O-])n1)C(=O)N1CCCC1O3 (configuration not stated) | 4.2 |  |
| 0.04 µM | 29 | N#Cc1cnn(CCN2COc3cc4c(cc3C2=O)OC2CCCN2C4=O)c1 (configuration not stated) | 1 |  |
| 1.3 µM |  | O=C1c2cc3c(cc2OCN1CCO)C(=O)N1CCCC1O3 (configuration not stated) | 33 |  |
| 200 µM |  | C[C@@H]1CN2C(=O)c3cc4c(cc3O[C@H]2O1)OCO4 |  |  |
| 0.02 µM | 15 | O=C1c2cc3c(cc2OCN1CCc1ccsc1)C(=O)N1CCCC1O3 (configuration not stated) | 0.27 |  |
| 0.032 µM |  | O=C1c2cc3c(cc2OCN1CCc1cccs1)C(=O)N1CCCC1O3 (configuration not stated) | 2 |  |
| 1.1 µM |  | NC(=O)CCN1COc2cc3c(cc2C1=O)OC1CCCN1C3=O (configuration not stated) | 51 | Activity (Rattus norvegicus [4]): 6% |
| 0.02 µM |  | O=C1c2cc3c(cc2OCN1CCc1cccc(Cl)c1)C(=O)N1CCCC1O3 (configuration not stated) | 1.8 | Activity (Rattus norvegicus [4]): 7% |
| 14 µM |  | COc1cccc(CCN2COc3cc4c(cc3C2=O)OC2CCCN2C4=O)c1 (configuration not stated) | 69 |  |
| 0.32 µM | 6 | CS(=O)(=O)CCN1COc2cc3c(cc2C1=O)OC1CCCN1C3=O (configuration not stated) | 20 |  |
| 3 µM |  | O=C1c2cc3c(cc2OCN1CCc1cccc(OC(F)(F)F)c1)C(=O)N1CCCC1O3 (configuration not stated) | 13 |  |
| 0.06 µM | 7 | N#CSCCN1COc2cc3c(cc2C1=O)OC1CCCN1C3=O (configuration not stated) | 1 |  |
| 0.045 µM | 16 | N#Cc1ccnn1CCN1COc2cc3c(cc2C1=O)OC1CCCN1C3=O (configuration not stated) | 22 |  |
| 0.4 µM |  | NC(=S)c1cccc(CCN2COc3cc4c(cc3C2=O)OC2CCCN2C4=O)c1 (configuration not stated) |  | Activity (Rattus norvegicus [5]): 5% |
| 7.1 µM |  | O=C1c2cc3c(cc2OCN1CCc1ccccc1Cl)C(=O)N1CCCC1O3 (configuration not stated) |  |  |
| 0.38 µM |  | CN(CCN1COc2cc3c(cc2C1=O)OC1CCCN1C3=O)S(C)(=O)=O (configuration not stated) | 31 | Activity (Rattus norvegicus [5]): 8% |
| 0.05 µM |  | O=C1c2cc3c(cc2OCN1CCn1ccnc1)C(=O)N1CCCC1O3 (configuration not stated) | 6.6 | Activity (Rattus norvegicus [5]): 38% |
| 0.0007 µM |  | O=C1c2cc3c(cc2OCN1CCn1cnc([N+](=O)[O-])c1)C(=O)N1CCCC1O3 (configuration not stated) | 0.06 | Activity (Rattus norvegicus [6]): 19%; Ratio (Rattus norvegicus [7]): 3000 |
| 0.05 µM | 11 | N#CCCCN1COc2cc3c(cc2C1=O)OC1CCCN1C3=O (configuration not stated) | 6.8 |  |

| CD (Rattus norvegicus [1]) | Activity (Rattus norvegicus [2]) [%] | SMILES | Ki [3] [µM] | also measured |
| --- | --- | --- | --- | --- |
| 0.015 µM | 8 | O=C1c2cc3c(cc2OCN1CCc1cccc([N+](=O)[O-])c1)C(=O)N1CCCC1O3 (configuration not stated) | 3.6 |  |
| 2.3 µM |  | O=C1c2cc3c(cc2OC2CCCN12)OCCO3 (configuration not stated) |  |  |
| 0.011 µM | 16 | O=C1c2cc3c(cc2OCN1CCc1cccc(F)c1)C(=O)N1CCCC1O3 (configuration not stated) | 0.5 |  |
| 0.33 µM |  | CN(CCCN1COc2cc3c(cc2C1=O)OC1CCCN1C3=O)S(C)(=O)=O (configuration not stated) | 34 | Activity (Rattus norvegicus [5]): 9% |
| 1.2 µM |  | O=C1c2cc3c(cc2OCN1CCc1ccc(F)cc1)C(=O)N1CCCC1O3 (configuration not stated) |  | Activity (Rattus norvegicus [4]): 6% |
| 0.6 µM |  | O=C1c2cc3c(cc2OCN1CCc1ccccn1)C(=O)N1CCCC1O3 (configuration not stated) | 130 | Activity (Rattus norvegicus [4]): 15% |
| 0.1 µM | 10 | N#Cc1ccn(CCN2COc3cc4c(cc3C2=O)OC2CCCN2C4=O)n1 (configuration not stated) | 18 |  |
| 0.5 µM |  | N#CCN1COc2cc3c(cc2C1=O)OC1CCCN1C3=O (configuration not stated) | 17 | Activity (Rattus norvegicus [5]): 10% |
| 0.2 µM | 15 | O=C1c2cc3c(cc2OCN1CCc1cccnc1)C(=O)N1CCCC1O3 (configuration not stated) | 6.6 |  |
| 1.8 µM |  | Cc1nccn1CCN1COc2cc3c(cc2C1=O)OC1CCCN1C3=O (configuration not stated) | 227 |  |
| 0.25 µM | 3 | O=C1c2cc3c(cc2OCN1CCc1ccccc1)C(=O)N1CCCC1O3 (configuration not stated) | 7.9 | Activity (Rattus norvegicus [4]): 19% |
| 0.2 µM |  | O=C1c2cc3c(cc2OCN1CCc1cccc(C(F)(F)F)c1)C(=O)N1CCCC1O3 (configuration not stated) | 2.5 | Activity (Rattus norvegicus [4]): 1% |
| 0.027 µM | 16 | N#Cc1cccc(CCN2COc3cc4c(cc3C2=O)OC2CCCN2C4=O)c1 (configuration not stated) | 3 |  |
| 5 µM |  | NC(=O)c1cccc(CCN2COc3cc4c(cc3C2=O)OC2CCCN2C4=O)c1 (configuration not stated) | 620 |  |
| 6 µM |  | O=C1c2cc3c(cc2OCN1Cc1ccccc1)C(=O)N1CCCC1O3 (configuration not stated) |  |  |
| 0.16 µM |  | O=C1c2cc3c(cc2OCN1CCn1ccnn1)C(=O)N1CCCC1O3 (configuration not stated) | 5.1 | Activity (Rattus norvegicus [8]): 8% |
| 0.02 µM | 32 | O=C1c2cc3c(cc2OCN1CCn1cc(Br)cn1)C(=O)N1CCCC1O3 (configuration not stated) | 2.5 |  |
| 5.1 µM |  | O=C1c2cc3c(cc2OCN1CCc1c[nH]cn1)C(=O)N1CCCC1O3 (configuration not stated) | 225 |  |
| inactive |  | O=C1c2cc3c(cc2OCN1c1ccccc1)C(=O)N1CCCC1O3 (configuration not stated) |  |  |
| 1.6 µM |  | O=C1c2cc3c(cc2OCN1CCc1cccc(Br)c1)C(=O)N1CCCC1O3 (configuration not stated) | 150 |  |

| CD (Rattus norvegicus [1]) | Activity (Rattus norvegicus [2]) [%] | SMILES | Ki [3] [µM] | also measured |
| --- | --- | --- | --- | --- |
| 0.24 µM | 3 | O=C1c2cc3c(cc2OCN1CCc1ccncc1)C(=O)N1CCCC1O3 (configuration not stated) | 43 | Activity (Rattus norvegicus [5]): 15% |
| 0.0065 µM |  | O=C1c2cc3c(cc2OCN1CCn1cc([N+](=O)[O-])cn1)C(=O)N1CCCC1O3 (configuration not stated) | 0.24 | Activity (Rattus norvegicus [8]): 29% |
| 3.6 µM |  | O=C1c2cc3c(cc2OCN1CCCc1ccccc1)C(=O)N1CCCC1O3 (configuration not stated) |  |  |
| 0.8 µM | 7 | O=C1c2cc3c(cc2OCN1CCn1nccn1)C(=O)N1CCCC1O3 (configuration not stated) | 62 |  |
| 0.2 µM |  | CCN1COc2cc3c(cc2C1=O)OC1CCCN1C3=O (configuration not stated) | 20 | Activity (Rattus norvegicus [5]): 17% |
| 2 µM |  | C[C@H]1CN2C(=O)c3cc4c(cc3O[C@@H]2O1)OCO4 |  |  |
| 0.11 µM | 14 | C[S+]([O-])CCN1COc2cc3c(cc2C1=O)OC1CCCN1C3=O (configuration not stated) | 13 |  |
| 0.0037 µM |  | O=C1c2cc3c(cc2OCN1CCn1cc(Cl)cn1)C(=O)N1CCCC1O3 (configuration not stated) | 0.33 | Activity (Rattus norvegicus [8]): 23% |
| 1.2 µM |  | COCCN1COc2cc3c(cc2C1=O)OC1CCCN1C3=O (configuration not stated) | 41 | Activity (Rattus norvegicus [5]): 14% |
| 0.33 µM | 10 | CS(=O)(=O)NCCN1COc2cc3c(cc2C1=O)OC1CCCN1C3=O (configuration not stated) | 8.4 |  |
| 0.005 µM | 16 | O=C1c2cc3c(cc2OCN1CCc1cc(F)cc(F)c1)C(=O)N1CCCC1O3 (configuration not stated) | 0.3 | Ratio (Rattus norvegicus [7]): 460 |
| 1.8 µM |  | N#CNCCN1COc2cc3c(cc2C1=O)OC1CCCN1C3=O (configuration not stated) | 51 | Activity (Rattus norvegicus [5]): 2% |
| 5.4 µM |  | O=C1c2cc3c(cc2OCN1CCc1ccccc1F)C(=O)N1CCCC1O3 (configuration not stated) | 36 |  |
| 0.08 µM | 16 | [N-]=[N+]=NCCN1COc2cc3c(cc2C1=O)OC1CCCN1C3=O (configuration not stated) | 5.9 |  |
| > 40 µM |  | O=C1c2cc3c(cc2OCN1CCc1ccc(Cl)cc1)C(=O)N1CCCC1O3 (configuration not stated) |  |  |
| 0.11 µM |  | N#CCCCCN1COc2cc3c(cc2C1=O)OC1CCCN1C3=O (configuration not stated) | 4.5 | Activity (Rattus norvegicus [5]): 22% |
| 0.063 µM | 31 | O=C1c2cc3c(cc2OCN1CCn1cncn1)C(=O)N1CCCC1O3 (configuration not stated) | 2.1 |  |
| 0.29 µM | 12 | CSCCN1COc2cc3c(cc2C1=O)OC1CCCN1C3=O (configuration not stated) | 17 |  |
| 0.064 µM | 15 | O=C1c2cc3c(cc2OCN1CCn1cccn1)C(=O)N1CCCC1O3 (configuration not stated) | 5.1 |  |
| 0.6 µM |  | N#CCCN1COc2cc3c(cc2C1=O)OC1CCCN1C3=O (configuration not stated) | 11 | Activity (Rattus norvegicus [5]): 19% |
